Data set [1] has as its target Aldo-keto reductase family 1 member B1 (Bos taurus) (UniProt P16116). In words: Inhibition of aldose reductase activity in a partially purified bovine lens preparation at 10e-7 M. The essentials:
(§1)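 Partially purified bovine lens aldose reductase (ammonium sulfate fractionation). NADPH oxidation read at 340 nm, 37 °C, in 30 mM sodium phosphate pH 6.2, 0.2 M LiSO4, […], 1% DMSO. Enzyme was preincubated with inhibitor for 5 min, then the reaction was started with 5 mM DL-glyceraldehyde. Duplicates; IC50 from linear regression of log concentration vs percent inhibition.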

Data set [2] concerns the target Aldo-keto reductase family 1 member B1 (Bos taurus, UniProt P16116). In words: In vitro inhibition of aldose reductase activity in a partially purified bovine lens preparation.
The target in data set [3] is Aldo-keto reductase family 1 member B1 (Bos taurus) (UniProt P16116). In words: Inhibition of aldose reductase activity in a partially purified bovine lens preparation at 4*10e-8 M. The method, boiled down:
as §1

The subject of data set [4] is Rattus norvegicus. In words: Percentage Inhibition of galactitol accumulation in the sciatic nerve of rats fed with the dose of 0.5 mg/kg/day. In kind it is functional. The method, boiled down: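 Male Sprague-Dawley rats (70-90 g), six per group, fed 20% galactose chow with compound in the diet for 4 days; glucose-fed controls. After a 3-h fast, lens or sciatic nerve galactitol was measured as nmol/mg wet weight. Percent inhibition vs galactose-fed controls, mean ± SEM; ANOVA with Dunnett's test.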

Data set [5] in a line: Half-life In vitro. The class given is ADME.

In turn, `COc1cc2c(cc1Br)C(=O)N(C)C(=O)C21CC(=O)NC1=O` (configuration not stated) showed an inhibition in data set [1] of 17%. Molecule `O=C1CC2(C(=O)N1)C(=O)N(Cc1nc3ccccc3s1)C(=O)c1ccccc12` (configuration not stated) came in with an IC50 in data set [2] of 15 nM.

For the molecule `COc1ccc2c(c1)C1(CC(=O)NC1=O)C(=O)N(C)C2=O` (configuration not stated), the inhibition is 63% in data set [1] and 30% in data set [3]. Taken in the same sequence, the figures for `CN1C(=O)c2cccc(Cl)c2C2(CC(=O)NC2=O)C1=O` (configuration not stated) were 24% and 11%. For `CCCN1C(=O)c2ccccc2C2(CC(=O)NC2=O)C1=O` (configuration not stated), the inhibition in data set [1] came out at 19%.

Take `CN1C(=O)c2ccc([N+](=O)[O-])cc2C2(CC(=O)NC2=O)C1=O` (configuration not stated): the figures for the inhibition in data set [1] and in data set [3] were 71% and 53%, respectively. In the case of `CN1C(=O)c2ccc(F)cc2C2(CC(=O)NC2=O)C1=O` (configuration not stated), the inhibition was 74% in data set [1] and 36% in data set [3]. Taken in the same sequence, the figures for `CCCCN1C(=O)c2ccccc2C2(CC(=O)NC2=O)C1=O` (configuration not stated) were 17% and 19%. In data set [2], `O=C1CC2(C(=O)N1)C(=O)N(Cc1ccc(Br)cc1F)C(=O)c1cc(F)ccc12` (configuration not stated) registered an IC50 of 20 nM. `CN1C(=O)c2cc(Cl)c(Cl)cc2C2(CC(=O)NC2=O)C1=O` (configuration not stated): the inhibition in data set [1] was found to be 89%; in data set [3] it was 84%. The molecule `O=C1CC2(C(=O)N1)C(=O)N(Cc1cccc(C(F)(F)F)c1)C(=O)c1ccccc12` (configuration not stated) returned an IC50 in data set [2] of 17 nM. The same measure, in the same setting: in the case of `O=C1CC2(C(=O)N1)C(=O)N(Cc1ccc(Cl)cc1)C(=O)c1ccccc12` (configuration not stated) it was 22 nM. For `CN1C(=O)c2cc(Cl)ccc2C2(CC(=O)NC2=O)C1=O` (configuration not stated), the results for the inhibition in data set [1] and in data set [3] were 61% and 34%, respectively. `O=C1CC2(C(=O)N1)C(=O)N(Cc1ccc(Br)cc1)C(=O)c1ccccc12` (configuration not stated) returned an IC50 in data set [2] of 22 nM. Regarding `COc1cc2c(cc1Cl)C1(CC(=O)NC1=O)C(=O)N(C)C2=O` (configuration not stated), the inhibition in data set [1] came to 84%; in data set [3], 66%. This molecule also gave an inhibition in vivo at 0.5 mg/kg/day in data set [4] of 51%. Consider `O=C1C[C@]2(C(=O)N1)C(=O)N(Cc1ccc(Br)cc1F)C(=O)c1ccccc12`, for which, in data set [5], the half-life was 4 h. In addition, in data set [2], the IC50 was determined as 1000 nM. In the case of `Cc1ccc2c(c1)C1(CC(=O)NC1=O)C(=O)N(C)C2=O` (configuration not stated), the inhibition in data set [1] stood at 65%; in data set [3], 35%. In data set [2], `COc1ccc(CN2C(=O)c3ccccc3C3(CC(=O)NC3=O)C2=O)cc1` (configuration not stated) came in with an IC50 of 25 nM. With `Cc1cccc(CN2C(=O)c3ccccc3C3(CC(=O)NC3=O)C2=O)c1` (configuration not stated), the IC50 in data set [2] turned out to be 25 nM.

For `O=C1CC2(C(=O)N1)C(=O)N(Cc1ccc(C(F)(F)F)cc1)C(=O)c1ccccc12` (configuration not stated), the midpoint of inhibition in data set [2], the IC50, lay at 25 nM.

With `COc1ccc2c(c1)C(=O)N(C)C(=O)C21CC(=O)NC1=O` (configuration not stated), the inhibition in data set [1] came out at 55%; in data set [3] it was 41%.

Take `O=C1CC2(C(=O)N1)C(=O)N(Cc1ccc(Br)cc1F)C(=O)c1ccc(C(F)(F)F)cc12` (configuration not stated): in data set [2], the IC50 is 38 nM. That is a double-digit nanomolar value. For `CCN1C(=O)c2ccccc2C2(CC(=O)NC2=O)C1=O` (configuration not stated), the results for the inhibition in data set [1] and in data set [3] were 27% and 17%, respectively.

`O=C1CC2(C(=O)N1)C(=O)N(Cc1ccc(Br)cc1F)C(=O)c1c(F)cccc12` (configuration not stated) returned an inhibition in vivo at 0.5 mg/kg/day in data set [4] of 51%. For the same molecule, in data set [2], the IC50 was found to be 23 nM. In data set [4], `COc1cc2c(cc1Br)C1(CC(=O)NC1=O)C(=O)N(Cc1ccc(Br)cc1F)C2=O` (configuration not stated) yielded an inhibition in vivo at 0.5 mg/kg/day of 55%. The molecule also registered an IC50 in data set [2] of 28 nM. Taken in the same sequence, the figures for `COc1ccc2c(c1F)C1(CC(=O)NC1=O)C(=O)N(Cc1ccc(Br)cc1F)C2=O` (configuration not stated) were 43% and 30 nM. With `CON1C(=O)c2ccc(Cl)cc2C2(CC(=O)NC2=O)C1=O` (configuration not stated), the results for the inhibition in data set [1] and in data set [3] were 27% and 11%, respectively. As for `O=C1CC2(C(=O)N1)C(=O)N(Cc1ccc(Br)cc1F)C(=O)c1cccc(F)c12` (configuration not stated), the inhibition in vivo at 0.5 mg/kg/day in data set [4] came to 52%. Further, the IC50 in data set [2] stood at 21 nM. On to `O=C1CC2(C(=O)N1)C(=O)N(Cc1nc3ccccc3s1)C(=O)c1ccc(F)cc12` (configuration not stated), for which the half-inhibitory concentration (IC50) in data set [2] was found to be 18 nM.

What is called inhibition is how much of the control response was suppressed. High values mean strong suppression, low ones little suppression. A word on the IC50: it is the concentration at which inhibition is half-maximal. A higher IC50 goes with lower potency. In general, inhibition in vivo refers to how much of the control response was suppressed. Higher therefore signals strong suppression. As a reminder, the half-life is the time in which the quantity being followed falls by half. A lower half-life goes with rapid decline.

The values are drawn from ChEMBL document CHEMBL1127561, “Novel spirosuccinimide aldose reductase inhibitors derived from isoquinoline-1,3-diones: 2-[(4-bromo-2-fluorophenyl)methyl]-6- fluorospiro[isoquinoline-4(1H),3'-pyrrolidine]-1,2',3,5'(2H)-tetrone and congeners. 1” (J Med Chem, 1994).
